Molecules are shown by their SMILES. Where only a bound is given, the exact number is not on record here.

Data set [1] in a line: Cytotoxicity against Hepatocyte cells assessed as cell viability by MTT assay. It counts as cell-based. The note with it: hepatocytes; read-out: TC50 (the source's name). The essentials:
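MTT assay in mouse hepatocyte cultures prepared as for infection. Drugs at eight concentrations from 6.4 x 10–3 to 100 µM, triplicate wells. MTT 0.5 mg/ml (final) added for 4 h at 37°C, cells taken up in ethanol/DMSO 50/50, absorbance 550 nm with 620 nm reference. Viability expressed as percent of drug-free controls; TC50 by linear regression.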

In a further data set the test system is Plasmodium yoelii yoelii. Briefly: Antimicrobial activity against Plasmodium yoelii 265 liver infected in mammalian hepatocytes after 48 hrs. It counts as functional, organism-based. Particulars: Plasmodium yoelii, 265, Hepatocyte.
Data set [2] is described as follows: Selectivity index, ratio of TC50 for hepatocytes to IC50 for Plasmodium yoelii. More on the design: species or system Hepatocyte. The method, boiled down:
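SI calculated as hepatocyte TC50 (MTT, mouse hepatocytes) divided by liver-stage IC50 against P. yoelii yoelii, both measured in this work.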

The subject of another data set is Plasmodium falciparum. Briefly: Antimicrobial activity against Plasmodium falciparum NF54 schizonts in mammalian hepatocytes after 96 hrs. Type of data set: functional, organism-based. The note with it: NF54, Hepatocyte. The essentials: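 Primary hepatocytes isolated by collagenase perfusion, 10^5 cells per chamber-slide well, held 24 h at 37°C, 4% CO2, then infected with 9 x 10^4 NF54 sporozoites dissected from salivary glands of infected Anopheles stephensi. Drugs added at infection to duplicate cultures, seven concentrations from 1 x 10^-6 to 30 µM, renewed daily. Methanol-fixed; HSPi72 serum with FITC anti-mouse IgG; schizonts counted; IC50 by linear regression.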

As for `CC[C@H](C)[C@H](NC(=O)[C@H]([C@@H](C)CC)N(C)C(C)=O)C(=O)N[C@H](C(=O)N[C@@H](CC(C)C)C(=O)[C@@]1(C)CO1)[C@@H](C)O` [EPOXOMYCIN], the CC50 in data set [1] is 47.3 µM. The IC50 (usually the concentration that gives 50% inhibition) in the data set with Plasmodium yoelii yoelii came out at 3950 nM. Besides, the “Selectivity Index” value in data set [2] was found to be 11.97.
On the same counts, the results for `O=C1C(O)=C([C@H]2CC[C@H](c3ccc(Cl)cc3)CC2)C(=O)c2ccccc21` [ATOVAQUONE] are 16.5 µM, 57 nM and 289.
As for `CC[C@@]1([C@@H]2O[C@@H]([C@H]3O[C@@](O)(CO)[C@H](C)C[C@@H]3C)C[C@@H]2C)CC[C@H]([C@]2(C)CC[C@]3(C[C@H](O)[C@@H](C)[C@@H]([C@@H](C)[C@@H](OC)[C@H](C)C(=O)O)O3)O2)O1` [MONENSIN], the values for the IC50 in the data set on Plasmodium falciparum and in the data set on Plasmodium yoelii yoelii were less than 1 pM and less than 0.001 nM, respectively. In addition, the CC50 in data set [1] is greater than 32 µM. For the same compound, in data set [2], the “Selectivity Index” value is recorded as greater than 32000000.
Regarding `CCOC(=O)NC(=S)Nc1ccccc1NC(=S)NC(=O)OCC` [THIOPHANATE], in data set [1], the CC50 is greater than 100 µM. Besides, the concentration for half-maximal inhibition (IC50) in the data set with Plasmodium yoelii yoelii was found to be 30000 nM. For the same compound, the “Selectivity Index” value in data set [2] is listed as greater than 3.33.
As for `CC[C@]1(O)C[C@@H]2CN(CCc3c([nH]c4ccccc34)[C@@](C(=O)OC)(c3cc4c(cc3OC)N(C)[C@H]3[C@@](O)(C(=O)OC)[C@H](OC(C)=O)[C@]5(CC)C=CCN6CC[C@]43[C@@H]65)C2)C1` [VINBLASTINE], the CC50 in data set [1] is 54.5 µM. This compound showed an IC50 in the data set with Plasmodium yoelii yoelii of 7950 nM. In data set [2], the “Selectivity Index” value is listed as 6.85.
For the compound `COC(=O)Nc1nc2cc(Sc3ccccc3)ccc2[nH]1` [FENBENDAZOLE], the CC50 in data set [1] was greater than 100 µM. In the data set on Plasmodium yoelii yoelii, this compound yielded an IC50 of 30000 nM. In addition, the “Selectivity Index” value in data set [2] is greater than 3.33.
Regarding `CC(C)(C)NC(=O)[C@@H]1CN(Cc2cccnc2)CCN1C[C@@H](O)C[C@@H](Cc1ccccc1)C(=O)N[C@H]1c2ccccc2C[C@H]1O`, the CC50 in data set [1] is 8.77 µM. This compound also displayed an IC50 in the data set with Plasmodium yoelii yoelii of 5000 nM.
Regarding `CCN(CC)CCCC(C)Nc1c2ccc(Cl)cc2nc2ccc(OC)cc12` (stereo unspecified) [QUINACRINE], the CC50 in data set [1] was greater than 11.6 µM. The compound also had a concentration for half-maximal inhibition (IC50) with Plasmodium yoelii yoelii of 30000 nM. The “Selectivity Index” value in data set [2] is on record as greater than 0.38.
In the case of `COCC(=O)O[C@]1(CCN(C)CCCc2nc3ccccc3[nH]2)CCc2cc(F)ccc2[C@@H]1C(C)C` [MIBEFRADIL], in data set [1], the CC50 is 67.9 µM. In addition, the IC50 in the data set with Plasmodium yoelii yoelii amounted to 0.873 nM. For the same compound, the “Selectivity Index” value in data set [2] was determined as 77000.
For `CC(Cc1ccc(O)c(O)c1)C(C)Cc1ccc(O)c(O)c1` (stereo unspecified) [NORDIHYDROGUAIARETIC ACID] the same measures were greater than 100 µM, 30000 nM and greater than 3.33.
`CC(C)c1nc(CN(C)C(=O)N[C@H](C(=O)N[C@@H](Cc2ccccc2)C[C@H](O)[C@H](Cc2ccccc2)NC(=O)OCc2cncs2)C(C)C)cs1` [RITONAVIR] showed an IC50 with Plasmodium yoelii yoelii of 34.2 nM.
As to `CC(CCc1ccc(O)cc1)NCCc1ccc(O)c(O)c1` (stereo unspecified) [DOBUTAMINE], in data set [1], the CC50 was greater than 100 µM. In addition, half-maximal inhibition in the data set with Plasmodium yoelii yoelii (IC50) was put at 3.7 nM. Besides, the “Selectivity Index” value in data set [2] is recorded as greater than 27000.
For `CC(N)C12CC3CC(CC(C3)C1)C2` (stereo unspecified) [RIMANTADINE] the same measures were greater than 100 µM, 35.6 nM and greater than 3.33.
On the same counts, the results for `CC(C)Nc1cccnc1N1CCN(C(=O)c2cc3cc(NS(C)(=O)=O)ccc3[nH]2)CC1` [DELAVIRDINE] are greater than 100 µM, 0.846 nM and greater than 118000.
With `COc1cc(NC(C)CCCN)c2ncccc2c1` (stereo unspecified) [PRIMAQUINE], the CC50 in data set [1] was found to be 12.5 µM.
As for `CO[C@@H]1C[C@@H](C[C@H]2CC[C@H](C)[C@H]([C@@H](C)C(=O)O)O2)O[C@]2(O[C@](C)([C@H]3CC[C@@](C)([C@@H]4O[C@@H]([C@H]5O[C@@](O)(CO)[C@H](C)C[C@@H]5C)C[C@@H]4C)O3)C[C@H]2C)[C@@H]1C` [NIGERICIN], the values for the IC50 in the data set with Plasmodium falciparum and with Plasmodium yoelii yoelii were less than 1 pM and less than 0.001 nM, respectively. Besides, the CC50 in data set [1] was determined as 13.2 µM. Also, the “Selectivity Index” value in data set [2] was greater than 13200000.
Take `Clc1ccc(COC(Cn2ccnc2)c2ccc(Cl)cc2Cl)c(Cl)c1` (stereo unspecified) [MICONAZOLE]: the CC50 in data set [1] was found to be 70.4 µM. In the data set with Plasmodium yoelii yoelii, this compound returned an IC50 of 2.03 nM. The “Selectivity Index” value in data set [2] turned out to be 34700.
On to `C=CC(C)(C)c1cc(/C=C/C(=O)c2ccc(O)cc2)c(OC)cc1O` [LICOAGROCHACONE A], for which the CC50 in data set [1] was 63.4 µM. This compound yielded a half-inhibitory concentration (IC50) with Plasmodium yoelii yoelii of 0.927 nM. For the same compound, the “Selectivity Index” value in data set [2] is recorded as 68300.

The values are drawn from ChEMBL document CHEMBL1255292, “New active drugs against liver stages of Plasmodium predicted by molecular topology” (Antimicrob Agents Chemother, 2008).
